Published values gathered from unrelated publications.
Lines come from different studies, so protocols differ. ≈ marks a conversion by molar mass, not a printed value.

For `[H]/N=C(/N)N[C@H]1[C@H](O)[C@@H](O)[C@H](O[C@@H]2O[C@@H](C)[C@](O)(C=O)[C@H]2O[C@@H]2O[C@@H](CO)[C@H](O)[C@@H](O)[C@@H]2NC)[C@@H](N/C(N)=N\[H])[C@@H]1O`, the inhibition zone was 24 mm (Bacillus subtilis; microbial growth, well diffusion; MTCC121; 1000 µg/mL, 18 h).
With `C/C(=N/NC(=O)c1cn(-c2ccccc2)nc1-c1ccc(Cl)cc1)c1c(O)cc(C)oc1=O` the MIC was 70 µg/mL (≈ 151 µM) (Bacillus subtilis; microbial growth).
With `CC(=O)N1CCN(c2ccc(OCC3COC(Cn4ccnc4)(c4ccc(Cl)cc4Cl)O3)cc2)CC1` (stereo not shown) the MIC was 8 µg/mL (≈ 15.1 µM) (Nakaseomyces glabratus; microbial growth, broth dilution; ATCC15126; 48 h).
`C[C@@H]1[C@H](O)[C@@H](C)/C=C/C=C/C=C/C=C/C=C/C=C/C=C/[C@H](O[C@@H]2O[C@H](C)[C@@H](O)[C@H](N)[C@@H]2O)C[C@@H]2O[C@](O)(C[C@@H](O)C[C@@H](O)[C@H](O)CC[C@@H](O)C[C@@H](O)CC(=O)O[C@H]1C)C[C@H](O)[C@H]2C(=O)O` gave an MIC of 0.5 µg/mL (≈ 0.541 µM) (Cryptococcus neoformans; microbial growth, broth dilution; H99; 48 h).
With `CCOC(=O)/C=C1/SC(N/N=C/c2c(-c3ccc(OC)cc3)nc3ncccn23)=NC1=O` the inhibition zone was 11 mm (Bacillus subtilis; microbial growth, well diffusion; ATCC6051; 100 µg/mL).
For `C=CC(=O)ON=C1C=CC(=C(C#N)c2ccccc2)C=C1`, the MFC was 16 µg/mL (≈ 57.9 µM) (Nakaseomyces glabratus; microbial killing, broth dilution; ATCC15126; 48 h).
`O=C(Nc1ccc2ccccc2c1)c1ccc(COC(Cn2ccnc2)c2ccc(Cl)cc2Cl)cc1` (stereo not shown) gave an MIC80 of 64 µg/mL (≈ 124 µM) (Nakaseomyces glabratus; microbial growth, broth dilution).
`CC(=O)ON=C1C=CC(=C(C#N)c2ccccc2)C=C1` gave an MFC of 16 µg/mL (≈ 60.5 µM) (Nakaseomyces glabratus; microbial killing, broth dilution; ATCC15126; 48 h).
The MIC80 of `Cc1ccc(NC(=O)c2ccc(COC(Cn3ccnc3)c3ccc(Cl)cc3Cl)cc2)cc1` (stereo not shown) is reported as 0.06 µg/mL (≈ 0.125 µM) (Nakaseomyces glabratus; microbial growth, broth dilution).
`C#CCOC(=O)ON=C1C=CC(=C(C#N)c2ccccc2)C=C1` has an MIC of 16 µg/mL (≈ 52.6 µM) (Nakaseomyces glabratus; microbial growth, broth dilution; ATCC15126; 48 h).
The MIC80 of `O=C(Nc1ccc(Cl)cc1)c1ccc(COC(Cn2ccnc2)c2ccc(Cl)cc2Cl)cc1` (stereo not shown) is reported as 0.125 µg/mL (≈ 0.25 µM) (Nakaseomyces glabratus; microbial growth, broth dilution).
With `C/C(=N/NC(=O)c1cn(-c2ccccc2)nc1-c1ccc(Br)cc1)c1c(O)cc(C)oc1=O` the MIC was 70 µg/mL (≈ 138 µM) (Bacillus subtilis; microbial growth).
With `O=C(Nc1cccc(F)c1)c1ccc(COC(Cn2ccnc2)c2ccc(Cl)cc2Cl)cc1` (stereo not shown) the MIC80 was 0.125 µg/mL (≈ 0.258 µM) (Nakaseomyces glabratus; microbial growth, broth dilution).
`C#CCON=C1C=CC(=C(C#N)c2ccccc2)C=C1` gave an MIC of 16 µg/mL (≈ 61.5 µM) (Nakaseomyces glabratus; microbial growth, broth dilution; ATCC15126; 48 h).
The MIC80 of `O=C(Nc1ccc2cccnc2c1)c1ccc(COC(Cn2ccnc2)c2ccc(Cl)cc2Cl)cc1` (stereo not shown) is reported as 8 µg/mL (≈ 15.5 µM) (Nakaseomyces glabratus; microbial growth, broth dilution).
With `C/C(=N/NC(=O)c1cn(-c2ccccc2)nc1-c1ccccc1)c1c(O)cc(C)oc1=O` the MIC was 50 µg/mL (≈ 117 µM) (Bacillus subtilis; microbial growth).
